# Source: ChEMBL document CHEMBL1125381, “Synthesis and alpha-adrenergic activities of 2- and 4-substituted imidazoline and imidazole analogues” (J Med Chem, 1992)
# Key:
# [1] = target: T1, Adrenergic receptor alpha-2 (Homo sapiens, UniProt P08913+P18825+P18089); experiment: Compound was evaluated for Adrenergic activity against Alpha-2 adrenergic receptor in human platelets
# T1 sequence (P08913 whole entry): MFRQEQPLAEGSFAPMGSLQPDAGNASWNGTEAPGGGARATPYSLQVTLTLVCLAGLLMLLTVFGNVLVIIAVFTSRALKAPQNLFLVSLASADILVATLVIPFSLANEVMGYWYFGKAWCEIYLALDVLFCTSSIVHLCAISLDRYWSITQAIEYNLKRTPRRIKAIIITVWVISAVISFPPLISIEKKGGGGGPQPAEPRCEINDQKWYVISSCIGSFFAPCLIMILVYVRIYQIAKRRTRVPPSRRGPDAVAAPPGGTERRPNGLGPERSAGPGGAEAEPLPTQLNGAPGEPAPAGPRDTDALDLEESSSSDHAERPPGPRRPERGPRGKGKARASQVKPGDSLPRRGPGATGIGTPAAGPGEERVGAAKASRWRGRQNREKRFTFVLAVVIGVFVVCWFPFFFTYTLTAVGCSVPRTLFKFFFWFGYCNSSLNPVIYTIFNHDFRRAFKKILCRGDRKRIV
# T1 sequence (P18825 whole entry): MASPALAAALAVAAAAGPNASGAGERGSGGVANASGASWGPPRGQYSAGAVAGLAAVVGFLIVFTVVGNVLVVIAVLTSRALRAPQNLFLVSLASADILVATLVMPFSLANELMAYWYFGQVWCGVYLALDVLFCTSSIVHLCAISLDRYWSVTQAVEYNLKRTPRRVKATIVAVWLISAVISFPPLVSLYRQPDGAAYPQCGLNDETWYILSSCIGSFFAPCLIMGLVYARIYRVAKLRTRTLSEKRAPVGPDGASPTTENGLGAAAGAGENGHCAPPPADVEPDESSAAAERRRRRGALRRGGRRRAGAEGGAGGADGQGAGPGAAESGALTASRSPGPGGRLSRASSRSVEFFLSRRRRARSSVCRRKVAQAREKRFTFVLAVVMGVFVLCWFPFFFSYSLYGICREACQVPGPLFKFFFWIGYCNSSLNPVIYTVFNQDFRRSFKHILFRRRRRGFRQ
# T1 sequence (P18089 whole entry): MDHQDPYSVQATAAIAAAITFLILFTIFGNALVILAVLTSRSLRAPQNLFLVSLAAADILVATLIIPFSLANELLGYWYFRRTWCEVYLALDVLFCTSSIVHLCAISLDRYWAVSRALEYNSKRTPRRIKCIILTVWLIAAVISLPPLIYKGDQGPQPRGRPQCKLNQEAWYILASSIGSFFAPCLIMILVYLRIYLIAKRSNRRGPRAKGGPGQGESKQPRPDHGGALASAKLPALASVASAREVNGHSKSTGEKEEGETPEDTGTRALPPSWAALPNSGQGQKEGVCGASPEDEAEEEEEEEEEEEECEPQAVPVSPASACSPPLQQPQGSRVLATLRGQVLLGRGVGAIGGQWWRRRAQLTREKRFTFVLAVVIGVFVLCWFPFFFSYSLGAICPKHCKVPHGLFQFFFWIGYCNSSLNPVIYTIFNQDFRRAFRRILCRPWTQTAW
# Summary of the method: (§1)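 Platelet-rich plasma from drug-free human volunteers (no medication for 10 days) treated with 1 mM aspirin. Inhibitors added at various concentrations 1 min before epinephrine. Read-out is primary-wave aggregation. […] Potency ratio = IC50 of medetomidine / IC50 of analogue.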
# [2] = Potency ratio is defined as IC50(medetomidine)/IC50(compound); summary of the method: as §1
# Rattus norvegicus [3] = species: Rattus norvegicus; experiment: Molar concentration of analogue which shifts concentration curve of phenylephrine to the right by 2-fold (0.3 log units); format: functional
# Summary of the method: (§2)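 Rat aorta (α1) antagonism. KB is the molar analogue concentration that shifts the phenylephrine concentration-response curve 2-fold (0.3 log units) to the right. Derived by computerized analysis of the concentration-response data.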
# Rattus norvegicus [4] = species: Rattus norvegicus; experiment: Percent maximal analogue response relative to phenylephrine =100%; format: functional
# Summary of the method: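 Rat aorta (α1) contraction. The maximal response to each analogue is expressed as percent of the maximal response to the reference agonist phenylephrine (phenylephrine = 100%). Mean ± SEM, N = 4.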
# [5] = target: Adrenergic receptor alpha-1 (Rattus norvegicus) (UniProt P15823+P23944+P43140); experiment: Molar concentration towards Alpha-1 adrenergic receptor which shifts concentration curve of phenylephrine to the right by 2-fold (0.3 log units); summary of the method: as §2
# [6] = target: T1, Adrenergic receptor alpha-2; experiment: Compound was tested for Adrenergic activity against Alpha-2 adrenergic receptor from rat aorta; format: tissue-based
# [7] = target: T2, Adrenergic receptor alpha-1 (Rattus norvegicus, UniProt P15823+P23944+P43140); experiment: Compound was evaluated for Adrenergic activity against Alpha-1 adrenergic receptor from rat aorta
# T2 sequence (P15823 whole entry): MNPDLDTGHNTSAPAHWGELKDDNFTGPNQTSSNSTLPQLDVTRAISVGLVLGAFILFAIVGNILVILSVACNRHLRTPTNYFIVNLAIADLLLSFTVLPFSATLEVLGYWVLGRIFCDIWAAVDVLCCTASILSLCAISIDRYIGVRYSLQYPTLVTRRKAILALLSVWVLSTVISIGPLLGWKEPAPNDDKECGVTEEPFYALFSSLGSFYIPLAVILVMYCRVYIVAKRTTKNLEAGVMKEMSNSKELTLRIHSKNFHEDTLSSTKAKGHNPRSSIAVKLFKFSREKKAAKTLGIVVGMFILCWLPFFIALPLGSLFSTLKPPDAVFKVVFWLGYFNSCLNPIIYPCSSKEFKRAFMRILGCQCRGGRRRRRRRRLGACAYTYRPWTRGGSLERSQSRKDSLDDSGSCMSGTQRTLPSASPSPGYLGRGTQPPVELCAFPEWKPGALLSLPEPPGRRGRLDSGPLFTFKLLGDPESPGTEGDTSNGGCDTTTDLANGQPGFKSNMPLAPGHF
# T2 sequence (P23944 whole entry): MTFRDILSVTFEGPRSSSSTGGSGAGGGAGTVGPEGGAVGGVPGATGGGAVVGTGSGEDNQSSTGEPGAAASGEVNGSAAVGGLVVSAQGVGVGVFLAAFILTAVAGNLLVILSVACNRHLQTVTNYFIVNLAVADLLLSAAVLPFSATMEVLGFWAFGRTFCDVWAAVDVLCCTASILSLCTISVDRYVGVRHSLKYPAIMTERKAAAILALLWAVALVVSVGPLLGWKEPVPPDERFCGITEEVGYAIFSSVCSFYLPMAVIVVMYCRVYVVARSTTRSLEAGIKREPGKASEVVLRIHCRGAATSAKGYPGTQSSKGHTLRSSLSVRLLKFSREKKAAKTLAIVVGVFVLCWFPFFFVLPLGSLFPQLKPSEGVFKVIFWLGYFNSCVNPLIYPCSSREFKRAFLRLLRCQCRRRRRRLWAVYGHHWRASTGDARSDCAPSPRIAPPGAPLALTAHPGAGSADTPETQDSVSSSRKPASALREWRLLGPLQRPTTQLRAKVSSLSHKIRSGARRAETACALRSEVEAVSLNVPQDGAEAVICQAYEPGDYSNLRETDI
# T2 sequence (P43140 whole entry): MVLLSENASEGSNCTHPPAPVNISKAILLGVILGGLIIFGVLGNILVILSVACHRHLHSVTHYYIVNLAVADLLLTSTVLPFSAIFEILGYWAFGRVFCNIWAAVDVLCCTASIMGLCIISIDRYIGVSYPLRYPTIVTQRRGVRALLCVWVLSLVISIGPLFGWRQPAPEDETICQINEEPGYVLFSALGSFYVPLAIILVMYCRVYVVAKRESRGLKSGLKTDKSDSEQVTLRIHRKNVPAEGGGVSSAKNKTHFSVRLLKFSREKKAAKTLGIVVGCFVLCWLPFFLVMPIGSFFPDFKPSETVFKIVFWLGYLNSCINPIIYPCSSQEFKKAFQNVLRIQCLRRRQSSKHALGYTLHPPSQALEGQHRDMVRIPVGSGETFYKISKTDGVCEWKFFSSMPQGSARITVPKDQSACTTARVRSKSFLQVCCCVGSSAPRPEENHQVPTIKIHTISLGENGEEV
# [8] = Potency ratio is defined as EC50 (medetomidine) / EC50 (compound)
Structure (SMILES),IC50 [1] [pM],Potency ratio [2],KB (Rattus norvegicus [3]) [µM],Max (Rattus norvegicus [4]) [%],Kb [5] [pM],IC50 [6] [pM],EC50 [7] [pM],Potency ratio [8]
CC(C1=NCCN1)c1ccc2ccccc2c1.Cl (stereo not given),16,0.21,0.26,–,–,–,–,–
Cl.c1ccc2c(CC3=NCCN3)cccc2c1 [NAPHAZOLINE HYDROCHLORIDE],–,–,–,68,–,–,–,–
CC(c1ccc2ccccc2c1)c1c[nH]cn1.Cl (stereo not given),120,0.028,–,–,68000,–,–,–
CC(c1c[nH]cn1)c1cccc2ccccc12.Cl (stereo not given),–,0.97,–,27,–,3.4,200000,1.6
CC(C1=NCCN1)c1cccc2ccccc12.Cl (stereo not given),14,0.24,–,62,–,–,–,0.57
CC(c1ncc[nH]1)c1cccc2ccccc12.Cl (stereo not given),260,0.013,–,40,–,–,–,0.04
CC(c1ccc2ccccc2c1)c1ncc[nH]1.O=C(O)C(=O)O (stereo not given),610,0.0054,1.5e-06,–,–,–,–,–
Cl.c1ccc2c(Cc3ncc[nH]3)cccc2c1,34,0.097,–,56,–,–,200000,1.6
Cc1cccc(C(C)c2c[nH]cn2)c1C.Cl (stereo not given) [MEDETOMIDINE HYDROCHLORIDE],–,–,–,42,–,–,310000,–
